≈ marks a conversion by molar mass, not a printed value. Calls of active or inactive are those of the source. The calls are words filed in the database; no cut-off is given here.
How the values were obtained:
Staphylococcus aureus [1] = assay: Antibacterial activity against Staphylococcus aureus ATCC 29213 assessed as bacterial growth inhibition by broth microdilution method; format: functional
Summary of the method: (§1)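 MIC values reported in µg/mL, determined by broth microdilution in microdilution plates.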

Pseudomonas aeruginosa [2] = assay: Antibacterial activity against Pseudomonas aeruginosa ATCC 27853 assessed as bacterial growth inhibition by broth microdilution method; format: functional; summary of the method: as §1
Escherichia coli [3] = assay: Antibacterial activity against Escherichia coli ATCC 25922 assessed as bacterial growth inhibition by broth microdilution method; format: functional; summary of the method: as §1
Klebsiella pneumoniae = assay: Antibacterial activity against Klebsiella pneumonia assessed as bacterial growth inhibition by broth microdilution method; format: functional; summary of the method: as §1
Enterococcus faecalis [4] = assay: Antibacterial activity against Enterococcus faecalis assessed as bacterial growth inhibition by broth microdilution method; format: functional; summary of the method: as §1
Staphylococcus aureus [5] = assay: Antibacterial activity against methicillin-resistant Staphylococcus aureus assessed as bacterial growth inhibition by broth microdilution method; format: functional
Summary of the method: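 MIC read by micro broth dilution; values given in μg/mL.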

Staphylococcus aureus [6] = assay: Antibacterial activity against Staphylococcus aureus ATCC 25923 assessed as bacterial growth inhibition by broth microdilution method; format: functional; summary of the method: as §1
Pseudomonas aeruginosa [7] = assay: Antibacterial activity against Pseudomonas aeruginosa assessed as bacterial growth inhibition by broth microdilution method; format: functional; summary of the method: as §1
Staphylococcus aureus [8] = assay: Antibacterial activity against Staphylococcus aureus assessed as bacterial growth inhibition by broth microdilution method; format: functional; summary of the method: as §1
Acinetobacter baumannii = assay: Antibacterial activity against Acinetobacter baumannii assessed as bacterial growth inhibition by broth microdilution method; format: functional; summary of the method: as §1
Escherichia coli [9] = assay: Antibacterial activity against Escherichia coli assessed as bacterial growth inhibition by broth microdilution method; format: functional; summary of the method: as §1
Staphylococcus aureus [10] = assay: Antibacterial activity against methicillin-resistant Staphylococcus aureus measured after 13 passages by broth microdilution method; format: functional, organism-based
Enterococcus faecalis [11] = assay: Potency index, ratio of sulfathiazole MIC to test compound MIC for Enterococcus faecalis assessed as bacterial growth inhibition by broth microdilution method; format: functional
DNA [12] = assay: Binding affinity to DNA (unknown origin) assessed as red shift in absorption maxima by UV-vis spectrophotometric analysis; format: nucleic-acid assay
Summary of the method: (§2)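 DNA UV-vis absorption spectra were recorded with increasing test compound concentration, following the 260 nm peak intensity and position. Hypochromism was judged by comparing the summed absorbance of free DNA and free compound with the measured absorbance of the compound-DNA complex.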

Calf thymus DNA = assay: Binding affinity to calf thymus DNA assessed as DNA intercalation by competitive neutral red dye displacement based UV-Vis absorbance analysis; details: Bos taurus
Summary of the method: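 Neutral red (NR) competition: absorbance around 530 nm was followed with test compound and increasing calf thymus DNA, compared against free NR titrated with increasing calf thymus DNA.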

Staphylococcus aureus [13] = assay: Potency index, ratio of sulfathiazole MIC to test compound MIC for methicillin-resistant Staphylococcus aureus assessed as bacterial growth inhibition by broth microdilution method; format: functional
[14] = Cytotoxicity against human […] assessed as reduction in cell viability at 100 ug/ml by MTT assay; format: cell-based; details: dose 100 µg/ml
Summary of the method: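 Endothelial […] were exposed to a range of compound concentrations up to 100 µg/mL, and viability was read by MTT assay.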

Staphylococcus aureus [15] = assay: Potency index, ratio of norfloxacin MIC to test compound MIC for methicillin-resistant Staphylococcus aureus assessed as bacterial growth inhibition by broth microdilution method; format: functional
DNA [16] = assay: Binding affinity to methicillin-resistant Staphylococcus aureus DNA assessed as DNA intercalation by competitive neutral red dye displacement based UV-Vis absorbance analysis; format: nucleic-acid assay
DNA [17] = assay: Binding affinity to DNA (unknown origin) assessed as hypochromic shift by UV-vis spectrophotometric analysis; format: nucleic-acid assay; summary of the method: as §2
DNA [18] = assay: Binding affinity to DNA (unknown origin) assessed as increase in maximum absorption peak of DNA at 260 nm by UV-vis spectrophotometric analysis; format: nucleic-acid assay; summary of the method: as §2

Structure (SMILES)	MIC (Staphylococcus aureus [1]) [µg/mL]	MIC (Pseudomonas aeruginosa [2]) [µg/mL]	MIC (Escherichia coli [3]) [µg/mL]	MIC (Klebsiella pneumoniae) [µg/mL]	MIC (Enterococcus faecalis [4]) [µg/mL]	MIC (Staphylococcus aureus [5]) [µg/mL]	MIC (Staphylococcus aureus [6]) [µg/mL]	MIC (Pseudomonas aeruginosa [7]) [µg/mL]	MIC (Staphylococcus aureus [8]) [µg/mL]	MIC (Acinetobacter baumannii) [µg/mL]	MIC (Escherichia coli [9]) [µg/mL]	other results
CC(=O)Nc1ccc(S(=O)(=O)CC(CO)n2cnc(I)c2)cc1 (stereo not drawn)	64 (≈ 142 µM)	32 (≈ 71.2 µM)	32 (≈ 71.2 µM)	64 (≈ 142 µM)	64 (≈ 142 µM)	32 (≈ 71.2 µM)	64 (≈ 142 µM)	32 (≈ 71.2 µM)	64 (≈ 142 µM)	32 (≈ 71.2 µM)	128 (≈ 285 µM)	
CCc1nc(C)cn1C(CO)CS(=O)(=O)c1ccc(N)cc1 (stereo not drawn)	128 (≈ 396 µM)	32 (≈ 98.9 µM)	32 (≈ 98.9 µM)	128 (≈ 396 µM)	16 (≈ 49.5 µM)	16 (≈ 49.5 µM)	64 (≈ 198 µM)	128 (≈ 396 µM)	64 (≈ 198 µM)	64 (≈ 198 µM)	64 (≈ 198 µM)	
CC(=O)Nc1ccc(S(=O)(=O)CC(CO)n2cnc(Br)c2)cc1 (stereo not drawn)	32 (≈ 79.5 µM)	32 (≈ 79.5 µM)	32 (≈ 79.5 µM)	256 (≈ 636 µM)	8 (≈ 19.9 µM)	8 (≈ 19.9 µM)	64 (≈ 159 µM)	256 (≈ 636 µM)	64 (≈ 159 µM)	64 (≈ 159 µM)	64 (≈ 159 µM)	
CCc1nc(I)cn1C(CO)CS(=O)(=O)c1ccc(NC(C)=O)cc1 (stereo not drawn)	64 (≈ 134 µM)	32 (≈ 67 µM)	32 (≈ 67 µM)	64 (≈ 134 µM)	64 (≈ 134 µM)	128 (≈ 268 µM)	64 (≈ 134 µM)	256 (≈ 536 µM)	64 (≈ 134 µM)	64 (≈ 134 µM)	64 (≈ 134 µM)	
CCc1nccn1C(CO)CS(=O)(=O)c1ccc(NC(C)=O)cc1 (stereo not drawn)	16 (≈ 45.5 µM)	64 (≈ 182 µM)	32 (≈ 91.1 µM)	128 (≈ 364 µM)	32 (≈ 91.1 µM)	32 (≈ 91.1 µM)	64 (≈ 182 µM)	256 (≈ 728 µM)	64 (≈ 182 µM)	16 (≈ 45.5 µM)	64 (≈ 182 µM)	
CCc1nccn1C(CO)CS(=O)(=O)c1ccc(N)cc1 (stereo not drawn)	64 (≈ 207 µM)	32 (≈ 103 µM)	32 (≈ 103 µM)	128 (≈ 414 µM)	16 (≈ 51.7 µM)	16 (≈ 51.7 µM)	64 (≈ 207 µM)	256 (≈ 827 µM)	64 (≈ 207 µM)	64 (≈ 207 µM)	64 (≈ 207 µM)	
Nc1ccc(S(=O)(=O)CC(CO)n2cnc(I)c2)cc1 (stereo not drawn)	64 (≈ 157 µM)	32 (≈ 78.6 µM)	32 (≈ 78.6 µM)	256 (≈ 629 µM)	256 (≈ 629 µM)	64 (≈ 157 µM)	64 (≈ 157 µM)	256 (≈ 629 µM)	64 (≈ 157 µM)	64 (≈ 157 µM)	64 (≈ 157 µM)	
CCc1nc(I)cn1C(CO)CS(=O)(=O)c1ccc(N)cc1 (stereo not drawn)	64 (≈ 147 µM)	32 (≈ 73.5 µM)	32 (≈ 73.5 µM)	256 (≈ 588 µM)	64 (≈ 147 µM)	16 (≈ 36.8 µM)	64 (≈ 147 µM)	256 (≈ 588 µM)	64 (≈ 147 µM)	64 (≈ 147 µM)	64 (≈ 147 µM)	
CC(=O)Nc1ccc(S(=O)(=O)CC(CO)n2ccnc2)cc1 (stereo not drawn)	32 (≈ 99 µM)	64 (≈ 198 µM)	64 (≈ 198 µM)	128 (≈ 396 µM)	32 (≈ 99 µM)	32 (≈ 99 µM)	64 (≈ 198 µM)	128 (≈ 396 µM)	64 (≈ 198 µM)	64 (≈ 198 µM)	64 (≈ 198 µM)	
Nc1ccc(S(=O)(=O)Nc2nccs2)cc1 [SULFATHIAZOLE]	512 (≈ 2010 µM)	512 (≈ 2010 µM)	128 (≈ 501 µM)	128 (≈ 501 µM)	512 (≈ 2010 µM)	64 (≈ 251 µM)	512 (≈ 2010 µM)	128 (≈ 501 µM)	512 (≈ 2010 µM)	64 (≈ 251 µM)	256 (≈ 1000 µM)	Activity (Staphylococcus aureus [10]): inactive
CCc1nc(C)cn1C(CO)CS(=O)(=O)c1ccc(NC(C)=O)cc1 (stereo not drawn)	32 (≈ 87.6 µM)	32 (≈ 87.6 µM)	32 (≈ 87.6 µM)	128 (≈ 350 µM)	16 (≈ 43.8 µM)	4 (≈ 10.9 µM)	128 (≈ 350 µM)	128 (≈ 350 µM)	64 (≈ 175 µM)	64 (≈ 175 µM)	64 (≈ 175 µM)	Ratio (Enterococcus faecalis [11]): 32; Activity (Staphylococcus aureus [10]): Active; Activity (DNA [12]): Active; Activity (Calf thymus DNA): inactive; Ratio (Staphylococcus aureus [13]): 16; Activity [14]: Non-Toxic; Ratio (Staphylococcus aureus [15]): 2; Activity (DNA [16]): Active; Activity (DNA [17]): Active; Activity (DNA [18]): Active
CC(=O)Nc1ccc(S(=O)(=O)CC(CO)n2cnc(C)c2)cc1 (stereo not drawn)	32 (≈ 94.8 µM)	32 (≈ 94.8 µM)	64 (≈ 190 µM)	32 (≈ 94.8 µM)	64 (≈ 190 µM)	16 (≈ 47.4 µM)	64 (≈ 190 µM)	128 (≈ 379 µM)	128 (≈ 379 µM)	64 (≈ 190 µM)	64 (≈ 190 µM)	

Reference: ChEMBL document CHEMBL4819149, “A facile reaction to access novel structural sulfonyl-hybridized imidazolyl ethanols as potential DNA-targeting antibacterial agents” (Bioorg Med Chem Lett, 2021)
